Results gathered from unrelated publications.
FLT3 N841I: Receptor-type tyrosine-protein kinase FLT3 (FLT3, Homo sapiens, UniProt P36888, N841I)
FLT3 K663Q: Receptor-type tyrosine-protein kinase FLT3 (FLT3, Homo sapiens, UniProt P36888, K663Q)
FLT3 R834Q: Receptor-type tyrosine-protein kinase FLT3 (FLT3, Homo sapiens, UniProt P36888, R834Q)
FLT3: Receptor-type tyrosine-protein kinase FLT3 (FLT3, Homo sapiens, UniProt P36888)
FLT3 autoinhibited: Receptor-type tyrosine-protein kinase FLT3, autoinhibited (FLT3, Homo sapiens, UniProt P36888)
FLT3 D835Y: Receptor-type tyrosine-protein kinase FLT3 (FLT3, Homo sapiens, UniProt P36888, D835Y)
FLT3 D835V: Receptor-type tyrosine-protein kinase FLT3 (FLT3, Homo sapiens, UniProt P36888, D835V)
FLT3 D835H: Receptor-type tyrosine-protein kinase FLT3 (FLT3, Homo sapiens, UniProt P36888, D835H)
FLT3 ITD: Receptor-type tyrosine-protein kinase FLT3 (FLT3, Homo sapiens, UniProt P36888, ITD)

Structure (SMILES) | target | assay | conditions | remaining binding
Nc1ncc2c(n1)-c1c([nH]c3ccc(C#CC4CC4)cc13)CCCC2 | FLT3 N841I | binding, competition with immobilised ligand | 1 µM | 89%
CCN1CCN(Cc2ccc(C(=O)Nc3ccc(C)c(Oc4ccc5c(c4)CC(=O)N5)c3)cc2C(F)(F)F)CC1 | FLT3 K663Q | binding, competition with immobilised ligand | 1 µM | 45%
O=C(NCCCN1CCOCC1)c1ccc(Nc2nccc(-c3cc4ccccc4s3)n2)cc1 | FLT3 R834Q | binding, competition with immobilised ligand | 1 µM | 43%
O=C1NC(c2ccccn2)Sc2ccccc21 (stereo not drawn) | FLT3 K663Q | cell-free assay, competition with immobilised ligand | 1 µM | 82%
C[C@H]1CCN(c2nccc(-c3cnn4ncccc34)n2)C1 | FLT3 | binding | 1 µM | 81%
COc1cnc(Nc2cccc(S(N)(=O)=O)c2)nc1N1CCN(c2ccccc2)CC1 | FLT3 | binding, competition with immobilised ligand | 1 µM | 36%
C[C@@H]1CN(c2ccc3ncc(-c4ccc5[nH]nc(C6CC6)c5c4)n3n2)C[C@H](C)O1 | FLT3 | binding, competition with immobilised ligand | 50 nM | 31%
C[C@H](c1cccc(C#N)c1)n1cc(Cl)cc(C(N)=O)c1=N | FLT3 R834Q | cell-free assay, competition with immobilised ligand | 1 µM | 100%
CN(C)c1ncc(F)c(-c2cnn3ncccc23)n1 | FLT3 autoinhibited | binding | 1 µM | 72%
CN1CCN(c2ccc(Nc3nccc(-c4ccccc4)n3)cc2C(F)(F)F)CC1 | FLT3 K663Q | binding | 10 µM | 0.35%
CNC(=O)[C@@H]1CC[C@@H](n2c(-c3ccc4cnccc4c3)nc3ccc(C(=O)NCc4cccc(C(N)=O)c4)cc32)C1 | FLT3 D835Y | binding, competition with immobilised ligand | 1 µM | 100%
C[C@@H](c1ccc(-n2cnc3c(N)ncnc32)cc1)N1CCc2nn(C)c(Cc3ccccc3)c2C1=O | FLT3 D835Y | binding, competition with immobilised ligand | 0.1 µM | 100%
COc1cnc(Nc2cccc(S(N)(=O)=O)c2)nc1N1CCN(c2ccccc2)C(=O)C1 | FLT3 D835V | binding, competition with immobilised ligand | 1 µM | 42%
O=C(c1ccc(Nc2ncc(Cl)c(-c3ccc(Cl)s3)n2)cc1)N1CCC(N2CCCC2)CC1 | FLT3 D835H | binding, competition with immobilised ligand | 1 µM | 2.3%
N[C@@H]1CCN(c2nccc(-c3cnn4ncccc34)n2)C1 | FLT3 D835Y | binding | 1 µM | 97%
CC(=O)N1CCC(c2ccc(C(=O)NC(=N)N)cc2C(F)(F)F)CC1 | FLT3 K663Q | cell-free assay, competition with immobilised ligand | 1 µM | 100%
C=CC(=O)N1CCC(C(=O)NCC(=O)N2CCN(c3nc(-c4cnc(N)nc4C(F)F)nc(N4CCOCC4)n3)CC2)CC1 | FLT3 D835Y | binding, competition with immobilised ligand | 1 µM | 99%
COc1ccnn2ncc(-c3ccnc(N(C)C)n3)c12 | FLT3 R834Q | binding | 1 µM | 87%

Structure (SMILES) | target | assay | conditions | remaining binding
O=C(NCCCN1CCOCC1)c1ccc(Nc2ncc(Cl)c(-c3ccc(Cl)s3)n2)cc1 | FLT3 ITD | binding, competition with immobilised ligand | 1 µM | 0.75%
O=C(NCC1CCOCC1)c1n[nH]cc1NC(=O)c1c(F)cccc1F | FLT3 D835H | binding, competition with immobilised ligand | 1 µM | 98%
O=C(c1ccc(Nc2nccc(-c3cc4ccccc4s3)n2)cc1)N1CCC(N2CCCC2)CC1 | FLT3 R834Q | binding, competition with immobilised ligand | 1 µM | 30%
CS(=O)(=O)N1CCCC(NC(=O)[C@H](CCC2CCCCC2)NC(=O)c2ccc(CNC(=O)c3cnc4ccccn34)cc2)C1 (stereo partly drawn) | FLT3 autoinhibited | cell-free assay, competition with immobilised ligand | 0.1 µM | 93%
c1cncc(-c2cccc(Nc3nccc(NC4CCCCC4)n3)c2)c1 | FLT3 R834Q | binding, competition with immobilised ligand | 10 µM | 5.5%
c1cnn2ncc(-c3ccnc(N4CCC45COC5)n3)c2c1 | FLT3 autoinhibited | binding | 1 µM | 58%
c1ccc(N2CCN(Cc3nc4ccccc4[nH]3)CC2)nc1 | FLT3 | binding, competition with immobilised ligand | 1 µM | 100%
Cc1cnn2ncc(-c3ccnc(N(C)C)n3)c2c1 | FLT3 N841I | binding | 1 µM | 100%
CN1CCN(c2ccc(Nc3nccc(-c4cccc([N+](=O)[O-])c4)n3)cc2C(F)(F)F)CC1 | FLT3 D835H | binding | 10 µM | 1.1%
CC1CCCN1c1nccc(-c2cnn3ncccc23)n1 (stereo not drawn) | FLT3 | binding | 1 µM | 100%
O=C(Nc1c[nH]nc1C(=O)NC1CCNCC1)c1cc(F)cc(F)c1 | FLT3 K663Q | binding, competition with immobilised ligand | 1 µM | 96%
O=C(c1ccc(Nc2ncc(Cl)c(-c3cc4ccccc4s3)n2)cc1)N1CCC(N2CCCC2)CC1 | FLT3 D835H | binding, competition with immobilised ligand | 1 µM | 2.4%
Cc1nc(N2CC[C@@H](O)C2)ncc1-c1cc(C(F)(F)F)cc2[nH]ncc12 | Receptor-type tyrosine-protein kinase FLT3 (FLT3, Homo sapiens, UniProt P36888, F691L/ITD) | binding, competition with immobilised ligand | 1 µM | 69%
COc1ncc2cc3ccccc3nc2c1C#N | FLT3 autoinhibited | cell-free assay, competition with immobilised ligand | 5 µM | 100%
C[C@H](c1ccc(F)cc1)N(Cc1cccc(C(=O)O)c1)C(=O)c1cnc2ccccc2c1 | FLT3 D835V | cell-free assay, competition with immobilised ligand | 1 µM | 98%
Cc1cnc(Nc2ccc(C(=O)N3CCC(N4CCCC4)CC3)cc2)nc1-c1cc2ccccc2s1 | FLT3 ITD | binding, competition with immobilised ligand | 1 µM | 6.6%
CN(C)c1nccc(-c2cnn3ncccc23)n1 | FLT3 D835H | binding | 1 µM | 100%
COc1ccc2cc(OCC3(C(=O)O)CN(C(=O)c4ccc(F)cc4)C3)ccc2c1 | FLT3 R834Q | cell-free assay, competition with immobilised ligand | 1 µM | 100%
